These results are taken from ChEMBL document CHEMBL5107935, “Modulating β-arrestin 2 recruitment at the δ- and μ-opioid receptors using peptidomimetic ligands” (RSC Med Chem, 2021).

The target of assay [1] is T1, Mu-type opioid receptor (Homo sapiens, UniProt P35372). In words: Agonist activity at human mu opioid receptor expressed in CHO cells co-expressing beta-arrestin2 assessed as beta-arrestin2 recruitment measured after 90 mins by PathHunter assay. It counts as functional, cell-based. In general terms: Arrestin recruitment assays detect the binding of arrestin to an activated receptor.

Assay [2] concerns the target T2, Delta-type opioid receptor (Homo sapiens, UniProt P41143). Description: Displacement of [3H]DPDPE from human delta opioid receptor expressed in CHO cell membrane measured after 90 mins by liquid scintillation counting method. It counts as cell membranes. An outline of the steps:
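Membranes (7 μg protein) were added and incubated 90 min at room temperature in 50 mM Tris HCl, 10 mM MgCl2, 1 mM EDTA, pH 7.4. Samples were filtered on GF-B, washed 4× with ice-cold 50 mM Tris HCl, and counted by scintillation. Points were run in duplicate.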
(Displacement assays read how much labelled ligand stays bound in the presence of the test substance.)

The species entered for another assay is Homo sapiens. Description: Selectivity ratio, ratio of Ki for displacement of [3H]DAMGO from human mu opioid receptor expressed in CHO cell membrane to Ki for displacement of [3H]DPDPE from human delta opioid receptor expressed in CHO cell membrane. The class given is cell membranes.
Assay [3] addresses Mu-type opioid receptor (Mus musculus, UniProt P42866). In words: Agonist activity at FLAG-tagged mouse mu opioid receptor expressed in human HEK293 cells assessed as inhibition of forskolin stimulated cAMP production preincubated for 20 mins followed by forskolin stimulation and measured after 15 mins by GloSensor assay. It counts as functional, cell-based.
For assay [4], the target named is T1, Mu-type opioid receptor. Description: Displacement of [3H]DAMGO from human mu opioid receptor expressed in CHO cell membrane incubated for 90 mins by liquid scintillation counting method. The class given is cell membranes.
The target in assay [5] is Delta-type opioid receptor (Mus musculus, UniProt P32300). Description: Agonist activity at FLAG-tagged mouse delta opioid receptor expressed in human HEK293 cells assessed as inhibition of forskolin stimulated cAMP production preincubated for 20 mins followed by forskolin stimulation and measured after 15 mins by GloSensor assay. It counts as functional, cell-based. An outline of the steps: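 HEK293 cells transiently transfected 1:3 with FLAG-mouse δOR or HA-mouse μOR plus pGloSensor22F-cAMP; used two days later at 20,000 cells/well. GloSensor reagent (2% final) applied 90 min at room temperature, then drug 20 min, then forskolin (30 μM final) 15 min, all at room temperature. Luminescence read; triplicates; pIC50 from nonlinear regression.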
A general note: cAMP levels reflect the balance of adenylyl cyclase and phosphodiesterase activity.

Assay [6] deals with T2, Delta-type opioid receptor. Description: Agonist activity at human delta opioid receptor expressed in CHO cells co-expressing beta-arrestin2 assessed as beta-arrestin2 recruitment measured after 90 mins by PathHunter assay. It counts as functional, cell-based. The procedure, abridged: (§1)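 PathHunter CHO cells expressing human δOR and β-arrestin 2 were plated at 2,500 cells/well one day before use. Drug was applied for 90 min at 37 °C/5% CO2, followed by PathHunter assay buffer for 60 min at room temperature. Luminescence was read. Points were run in duplicate, and pEC50 was obtained by nonlinear regression; values are means ± SEM.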

The target of assay [7] is T2, Delta-type opioid receptor. In words: Agonist activity at human delta opioid receptor expressed in CHO cells co-expressing beta-arrestin2 assessed as beta-arrestin2 recruitment by measuring maximum efficacy measured after 90 mins by PathHunter assay. The note with it: filed as agonist. The class given is functional, cell-based. An outline of the steps: as §1

T2 sequence (P41143 whole entry): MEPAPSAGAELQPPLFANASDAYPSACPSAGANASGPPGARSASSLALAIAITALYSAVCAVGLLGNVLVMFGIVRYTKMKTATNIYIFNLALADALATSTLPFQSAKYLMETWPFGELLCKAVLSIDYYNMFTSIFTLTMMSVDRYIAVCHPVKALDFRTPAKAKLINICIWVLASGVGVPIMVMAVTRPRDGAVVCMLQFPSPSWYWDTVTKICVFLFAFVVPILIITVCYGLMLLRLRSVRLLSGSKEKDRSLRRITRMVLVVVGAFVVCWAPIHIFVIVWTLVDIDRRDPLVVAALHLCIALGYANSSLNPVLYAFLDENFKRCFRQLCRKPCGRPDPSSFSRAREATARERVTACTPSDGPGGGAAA
Sequence of Delta-type opioid receptor (Mus musculus, UniProt P32300) (P32300 whole entry): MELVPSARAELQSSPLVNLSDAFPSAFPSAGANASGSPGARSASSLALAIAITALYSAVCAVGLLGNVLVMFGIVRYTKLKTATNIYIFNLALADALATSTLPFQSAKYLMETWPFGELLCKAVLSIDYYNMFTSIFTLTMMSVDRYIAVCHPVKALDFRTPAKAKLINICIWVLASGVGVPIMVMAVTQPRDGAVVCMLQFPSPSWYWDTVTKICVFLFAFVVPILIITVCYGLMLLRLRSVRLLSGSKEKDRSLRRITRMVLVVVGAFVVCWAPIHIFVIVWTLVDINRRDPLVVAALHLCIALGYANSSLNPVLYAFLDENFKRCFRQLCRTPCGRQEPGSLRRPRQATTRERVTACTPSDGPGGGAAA
Sequence of Mu-type opioid receptor (Mus musculus, UniProt P42866) (P42866 whole entry): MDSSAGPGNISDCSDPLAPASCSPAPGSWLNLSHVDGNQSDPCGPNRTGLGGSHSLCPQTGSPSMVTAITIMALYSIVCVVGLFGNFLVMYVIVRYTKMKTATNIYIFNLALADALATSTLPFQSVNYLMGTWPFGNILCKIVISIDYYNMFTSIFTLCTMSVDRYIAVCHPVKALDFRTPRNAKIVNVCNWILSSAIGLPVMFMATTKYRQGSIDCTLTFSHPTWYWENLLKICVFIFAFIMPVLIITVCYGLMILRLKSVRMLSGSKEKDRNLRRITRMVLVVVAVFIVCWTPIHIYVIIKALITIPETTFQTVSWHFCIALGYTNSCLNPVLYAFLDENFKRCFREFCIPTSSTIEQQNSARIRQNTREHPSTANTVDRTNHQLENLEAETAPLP
T1 sequence (P35372 whole entry): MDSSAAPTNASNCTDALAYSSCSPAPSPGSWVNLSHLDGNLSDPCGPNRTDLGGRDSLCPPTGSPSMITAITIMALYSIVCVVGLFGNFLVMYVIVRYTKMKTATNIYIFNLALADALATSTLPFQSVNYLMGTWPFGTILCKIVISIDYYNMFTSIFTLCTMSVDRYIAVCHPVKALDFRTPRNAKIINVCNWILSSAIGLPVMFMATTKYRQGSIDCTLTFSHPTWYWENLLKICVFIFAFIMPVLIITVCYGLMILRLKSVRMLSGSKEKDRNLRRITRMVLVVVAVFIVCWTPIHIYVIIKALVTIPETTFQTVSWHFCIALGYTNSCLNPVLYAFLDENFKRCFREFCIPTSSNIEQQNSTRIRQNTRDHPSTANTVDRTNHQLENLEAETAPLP

`CC(C)C[C@H](NC(=O)[C@H](Cc1ccccc1)NC(=O)CNC(=O)C/C=C(\F)[C@@H](N)Cc1ccc(O)cc1)C(=O)N(C)C`: the 50% effective concentration (EC50) – broadly, the concentration that produces a half-maximal response – at Mu-type opioid receptor [1] was 17.6 µM; in assay [6] it was 3820 nM. Moreover, the inhibition constant Ki (as a rule, a measure of affinity in units of concentration, obtained from inhibition or displacement) in assay [2] came to 255 nM; at Mu-type opioid receptor [4], 85.4 nM. Further, the Ratio Ki in the assay listed under Homo sapiens was determined as 0.3. Further, the concentration for half-maximal inhibition (IC50) (commonly the concentration needed to halve the response being measured) on Mu-type opioid receptor [3] was found to be 1000 nM; in assay [5], 425 nM. In assay [7], the maximum response (Emax) (as a rule, the maximal effect, on the per cent scale that the assay sets) turned out to be 63%.

On to `CCNC(=O)[C@H](CC(C)C)NC(=O)[C@H](Cc1ccccc1)NC(=O)CNC(=O)C/C=C(\F)[C@@H](N)Cc1ccc(O)cc1`, for which the EC50 was 2.26 µM at Mu-type opioid receptor [1] and 695 nM in assay [6]. Further, the Ki in assay [2] came out at 54.7 nM; at Mu-type opioid receptor [4], 20 nM. Further, in the assay filed under Homo sapiens, the Ratio Ki was found to be 0.4. Further, the half-inhibitory concentration (IC50) was 178 nM on Mu-type opioid receptor [3] and 66.2 nM in assay [5]. Also, the Emax in assay [7] turned out to be 70%.

For the molecule `CC(C)C[C@H](NC(=O)[C@H](Cc1ccccc1)NC(=O)CNC(=O)C/C=C(\F)[C@@H](N)Cc1ccc(O)cc1)C(=O)NC1CC1`, the EC50 at Mu-type opioid receptor [1] was 4.26 µM; in assay [6], 693 nM. In addition, the inhibition constant Ki in assay [2] amounted to 104 nM; on Mu-type opioid receptor [4], 26.1 nM. Besides, the Ratio Ki in the assay filed under Homo sapiens was found to be 0.3. Besides, the figures for the IC50 (at Mu-type opioid receptor [3]; in assay [5]) were 126 nM and 152 nM, respectively. Further, in assay [7], the maximal effect (Emax) is 69%.

As to `CC(C)C[C@H](NC(=O)[C@H](Cc1ccccc1)NC(=O)CNC(=O)C/C=C(\F)[C@@H](N)Cc1ccc(O)cc1)C(=O)O`, the results for the 50% inhibitory concentration (IC50) (on Mu-type opioid receptor [3]; in assay [5]) were 363 nM and 33.7 nM, respectively. In assay [7], the maximum response (Emax) stood at 102%.

As for `CC(C)C[C@H](NC(=O)[C@H](Cc1ccccc1)NC(=O)CNC(=O)C/C=C(\F)[C@@H](N)Cc1ccc(O)cc1)C(N)=O`, the results for the 50% effective concentration (EC50) (at Mu-type opioid receptor [1]; in assay [6]) were 2.64 µM and 959 nM, respectively. The inhibitory constant (Ki) amounted to 94.4 nM in assay [2] and 7.07 nM on Mu-type opioid receptor [4]. Besides, the Ratio Ki in the assay filed under Homo sapiens is 0.1. For the same molecule, the results for the 50% inhibitory concentration (IC50) (on Mu-type opioid receptor [3]; in assay [5]) were 186 nM and 46.6 nM, respectively. The Emax in assay [7] was determined as 84%.

With `CNC(=O)[C@H](CC(C)C)NC(=O)[C@H](Cc1ccccc1)NC(=O)CNC(=O)C/C=C(\F)[C@@H](N)Cc1ccc(O)cc1`, the figures for the EC50 (at Mu-type opioid receptor [1]; in assay [6]) were 7.21 µM and 667 nM, respectively. For the same molecule, the Ki in assay [2] is 55.9 nM; at Mu-type opioid receptor [4] it was 9.92 nM. Besides, in the assay listed under Homo sapiens, the Ratio Ki worked out at 0.2. Moreover, the results for the concentration for half-maximal inhibition (IC50) (on Mu-type opioid receptor [3]; in assay [5]) were 42.7 nM and 50.2 nM, respectively. Besides, in assay [7], the Emax was found to be 90%.
